# STAT1 inh = inhibitors of IFN-gamma induced STAT1 signaling | NIH 3T3 STAT1-luciferase reporter, luminescence | inhibition, % at 5.5 µM | 0.35% of 200,000 active | AID 920;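 active = inhibition above a set limit, the mean inhibition across all tested compounds plus 3 SD, cut at about 34% in these data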
# NF-kB expr up = compounds increasing NF-kB expression in human neuronal cells; NF-kB reporter expression; active compounds read high; fold change at 12.5 µM; 1.6% of 190,000 active; AID 1239; in the data active = fold change above about 3.3
# STAT3 blocker = reduces IL-6 driven STAT3 reporter signal. U3A cells, IL-6 STAT3-luciferase reporter, luminescence; host cell line lacks STAT1. inhibition, % at 5.5 µM. 0.89% of 190,000 active;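 active = inhibition above the mean inhibition across all screened compounds plus 3 SD, cut at about 44% in these data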
# STAT3 act-1 = STAT3 signaling activation; activation (% of control), % at 5.6 µM; U3A cells, IL-6 STAT3-luciferase reporter, luminescence; 100% = signal with IL-6 EC80 alone; 0.91% of 190,000 active; AID 871;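 active = activation above the screen-wide mean of compound activation plus 3 SD, cut at about 130% in these data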
#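 Material: human U3A cells carrying STAT3-luciferase construct. Measured by: reporter luminescence signal. Timing: compound 1 h, then IL-6 6 h at 37 °C.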
# APP 5'UTR act = APP 5'UTR luciferase reporter activation. 1% of 190,000 active. SH-SY5Y APP 5'UTR luciferase reporter, luminescence; zero percent = DMSO vehicle wells. AID 1276. activation, % at 2 µM;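 active = activation above a set limit, based on mean plus 3 SD of controls, cut at about 140% in these data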
# STAT1 act-1 = STAT1 signaling activation | 2.6% of 200,000 active | activation (% of control), % at 5.5 µM | NIH 3T3 STAT1-luciferase reporter, IFN-gamma, luminescence; 100% = IFN-gamma alone, no compound;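 active = activation above the screen-wide mean activation plus 3 SD, cut at about 130% in these data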
# STAT3 act-2 = STAT3 activation, confirmation assay; 64% of 1,200 active; U3A STAT3-luciferase reporter, IL-6 potentiation, luminescence; U3A cells lack STAT1; 100 means same as IL-6 alone; potentiation (% of control), % at 5.7 µM; shares compounds with STAT3 act-1; AID 1267;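 active = percent activation of the STAT3 luciferase reporter above a set limit taken from the earlier primary screen, cut at about 130% in these data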
# NFkB act STAT3ct = activates NF-kappaB, counter-screen to STAT3 activators; 11% of 1,200 active; shares compounds with STAT3 act-1; AID 1309; human cells, NF-kappaB reporter activation; activation (% of control), % at 5.7 µM; in the data active = activation above about 120%;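 note: reporter induced by TNF-alpha stimulation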
# STAT1 act-2 = counter-screen for STAT3 activators: STAT1 activation; NIH 3T3 STAT1-luciferase reporter, IFN-gamma, luminescence; activation (% of control), % at 5.7 µM; AID 1318; 13% of 1,200 active; shares compounds with STAT3 act-1;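 active = activation above the solvent-only control well mean plus 3 SD, set per screening run, cut at about 120% in these data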
# Hits are given with their value; n = inactive; x = no result given. Rows were chosen to be rich in hits. Some 5.1% of all compounds tested hit in one or more screens of this group.
SMILES,STAT1 inh,NF-kB expr up,STAT3 blocker,STAT3 act-1,APP 5'UTR act,STAT1 act-1,STAT3 act-2,NFkB act STAT3ct,STAT1 act-2
Brc1ccccc1Cn1c(-c2cscn2)nc2ccccc21,n,n,n,n,n,n,x,x,x
Cc1ccc2nc(NC(=S)NC(=O)c3cccs3)sc2c1,n,5.5,n,163,243,n,171,126,132
Cc1ccc(/C=N/Nc2ncc(Cl)cc2Cl)s1,n,n,n,n,n,n,x,x,x
O=C(/C=C\c1ccco1)c1ccc(NC(=O)c2ccco2)cc1,n,n,n,n,n,n,x,x,x
Nn1c(-c2ccccn2)nnc1-c1ccccn1,n,n,n,n,n,n,x,x,x
O=C(C1=C[C@@H](c2ccc(Br)cc2)C[C@@H](OCCCCO)O1)N1CCN(Cc2ccccc2)CC1,n,n,x,x,n,n,x,x,x
CCOC(=O)C1=C(NC(=S)NC(=O)c2ccccc2)c2ccccc2CC1C(C)C (stereo not drawn),n,3.66,n,139.1,n,n,n,n,n
O=C(Nc1ccccc1)Nc1cccc2cccnc12,n,n,n,150,n,n,147,136,152
Cc1ccc2[nH]c(C(=O)O)c(NC(=O)CN3CCN(c4cccc(C)c4C)CC3)c2c1,n,n,n,147,n,n,n,n,n
O=C(Nc1ccc(Cl)cn1)c1ccc2ccccc2n1,n,n,n,178,n,n,192,130,137
O=C(N/N=C/c1c[nH]c2ccccc12)c1[nH]c2ccc(Br)cc2c1-c1ccccc1,n,3.6,n,150,n,n,n,157,n
CCNC(=S)NNC(=O)c1cc(-c2cccc(C)c2)nc2ccccc12,n,n,n,n,n,n,x,x,x
COC(=O)c1ccccc1S(=O)(=O)Nc1ccc2cn[nH]c2c1,n,n,n,143,n,n,n,n,n
COc1cccc(-n2c(SCC(N)=O)nc3c([nH]c4ccccc43)c2=O)c1,n,n,n,143,n,n,158,n,n
COc1ccc(S(=O)(=O)N2CCN(Cc3ccccc3)CC2)cc1,n,n,n,137.7,n,n,n,n,n
O=C1NN(c2ccccc2)C(=O)/C1=C/c1ccc(Sc2cccc3ccccc23)o1,n,n,n,n,n,n,x,x,x
Cc1ccc(NC2=C/C(=N/S(=O)(=O)c3cccs3)c3ccccc3C2=O)cc1C,n,n,n,n,n,n,x,x,x
CCCOc1ccc(C2NC(=S)NC(c3ccccc3)=C2C(=O)Nc2ccc(C)cc2)cc1OC (stereo not drawn),n,n,n,n,n,n,x,x,x
Cc1ccc(C(=O)/C=C/c2ccccc2[N+](=O)[O-])cc1,n,n,n,138.3,n,n,162.4,121.2,125.0
O=C(Cc1ccccc1)Nn1c(O)c(/C=C2\C=Nc3ccccc32)sc1=S,n,n,n,170,n,n,n,n,n
Cc1cc(-c2ccc(Cl)cc2)c(C#N)c(N)n1,n,n,n,147.8,x,n,140.4,n,n
Fc1ccccc1N1CC(c2ccccc2)C(c2cccs2)=N1 (stereo not drawn),n,n,n,n,n,n,x,x,x
O=C(c1ccccc1)c1nn(-c2ccc(Cl)cc2)cc1C(=O)c1cc2ccccc2oc1=O,n,n,n,136,n,n,n,n,n
CC(C)Sc1nc2ccsc2c(=O)[nH]1,n,n,n,n,n,n,x,x,x
COc1cccc(CNc2ncc(Br)cc2Br)c1O,n,n,n,n,n,n,x,x,x
SMILES,STAT1 inh,NF-kB expr up,STAT3 blocker,STAT3 act-1,APP 5'UTR act,STAT1 act-1,STAT3 act-2,NFkB act STAT3ct,STAT1 act-2
CC(=O)N1CCC(=NNc2nc3ccccc3[nH]2)CC1,n,n,n,143,n,n,144,n,n
CCOC(=O)N1CCC(N2Cc3cccc(C(=O)N4CCN(c5cccc(Cl)c5)CC4)c3C2=O)CC1,n,n,n,n,n,n,x,x,x
O=C(Cc1ccccc1)NCC(=O)OCC(=O)c1cccs1,n,n,n,n,n,n,x,x,x
Cc1nnc(SCc2nc3ccccc3s2)n1-c1ccccc1,n,n,n,147,n,n,149,n,134
Cc1cccc(-c2nnn3c2nc(NCCc2ccc(S(N)(=O)=O)cc2)c2ccccc23)c1,n,n,n,145,n,n,155,n,n
Cn1c(N)c(C(=O)CSc2nc(N)cc(N)n2)c(=O)n(C)c1=O,n,n,n,n,n,n,x,x,x
O=c1cnnc(Nc2cccc(F)c2)[nH]1,n,n,n,142.5,n,n,148.0,n,n
CCCCN(CCCC)S(=O)(=O)c1ccc(NC(=O)c2cccs2)cc1,n,n,n,145,n,n,n,n,n
COc1ccc(NC(=O)c2cccnc2Nc2ccc(OC)cc2)cc1,n,n,n,n,n,n,x,x,x
CCOC(=O)C1CCCN(C(=O)COc2ccc(N(C)S(=O)(=O)c3ccc(F)cc3)cc2)C1 (stereo not drawn),n,n,n,n,n,n,x,x,x
NS(=O)(=O)c1ccc(CCNC(=O)COC(=O)/C=C/c2ccccc2Cl)cc1,n,n,n,n,n,n,x,x,x
Cc1cccc(CNC(=O)CCc2nnc(C3CCCCC3)o2)c1,n,n,n,n,n,n,x,x,x
O=S(=O)(c1ccccc1)n1ccc2ccccc21,n,n,n,139.3,n,n,n,n,n
COC(=O)c1sc(S(=O)(=O)Nc2ccc3cn[nH]c3c2)c(C(=O)OC)c1C,n,n,n,147,n,n,147,n,n
Cc1cc(-c2nnc3n2N=C(c2ccc(-c4ccccc4)cc2)CS3)n[nH]1,n,n,n,n,n,n,x,x,x
N#Cc1c(Cl)c(Cl)c2nnc(-c3ccc(Br)cc3)n2c1Cl,n,n,n,154,n,n,152,n,n
CCC(c1nnc(SCc2nc3ccccc3s2)n1Cc1ccccc1)N(C)C (stereo not drawn),n,n,n,152,n,n,141,n,n
CC(C)N(C(=O)Cn1cc(SCC(=O)NCC2CCCO2)c2ccccc21)C(C)C (stereo not drawn),n,n,n,n,n,n,x,x,x
Cc1csc(-c2coc3cc(O)cc(C)c3c2=O)n1,n,n,n,148.1,n,n,159.9,n,130.8
Clc1ccc(/C=N/Nc2nnc(Cl)c3ccccc23)cc1,n,n,n,146,n,n,160,127,164
CS(=O)(=O)N(CC(=O)NC1CC1)C1CCCCC1,n,n,n,n,n,n,x,x,x
